Results reported in ChEMBL document CHEMBL1139934, “Synthesis and biological activity of imidazopyridine anticoccidial agents: part I” (Eur J Med Chem, 2007).
pIC50: −log10 of the molar value. One block for each compound: values may come before it.

Experiments:
[1] = test system: Eimeria acervulina; assay: Anticococcidal activity against Eimeria acervulina in Chick assessed as reduction in oocyte at 12.5 ppm relative to control; assay type: functional; parameters: scale not given: the % may be the effect or the level left
Procedure, shortened: (§1)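 Expanded Mini-Assay Coccidiosis (ExMAC) in chickens infected with E. tenella, E. acervulina, E. mitis and E. maxima. Compound given in the feed at the stated ppm. Efficacy for each species is scored 0 to 4 from the percent oocyst reduction relative to an untreated control. Where a compound was tested more than once, all values are reported.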

[2] = test system: Eimeria mitis; assay: Anticococcidal activity against Eimeria mitis in Chick assessed as reduction in oocyte at 6.25 ppm relative to control; assay type: functional; parameters: scale not given: the % may be the effect or the level left; procedure, shortened: as §1
[3] = test system: Eimeria maxima; assay: Anticococcidal activity against Eimeria maxima in Chick assessed as reduction in oocyte at 6.25 ppm relative to control; assay type: functional; parameters: scale not given: the % may be the effect or the level left; procedure, shortened: as §1
[4] = test system: Eimeria maxima; assay: Anticococcidal activity against Eimeria maxima in Chick assessed as reduction in oocyte at 12.5 ppm relative to control; assay type: functional; parameters: scale not given: the % may be the effect or the level left; procedure, shortened: as §1
[5] = test system: Eimeria tenella; assay: Anticococcidal activity against Eimeria tenella in Chick assessed as reduction in oocyte at 6.25 ppm relative to control; assay type: functional; parameters: scale not given: the % may be the effect or the level left; procedure, shortened: as §1
[6] = test system: Eimeria maxima; assay: Anticococcidal activity against Eimeria maxima in Chick assessed as reduction in oocyte at 25 ppm relative to control; assay type: functional; parameters: scale not given: the % may be the effect or the level left; procedure, shortened: as §1
[7] = test system: Eimeria tenella; assay: Anticococcidal activity against Eimeria tenella in Chick assessed as reduction in oocyte at 25 ppm relative to control; assay type: functional; parameters: scale not given: the % may be the effect or the level left; procedure, shortened: as §1
[8] = test system: Eimeria tenella; assay: Anticococcidal activity against Eimeria tenella in Chick assessed as reduction in oocyte at 12.5 ppm relative to control; assay type: functional; parameters: scale not given: the % may be the effect or the level left; procedure, shortened: as §1
[9] = molecular target: cGMP-dependent protein kinase (Eimeria tenella, UniProt Q8MMZ8); assay: Inhibition of Eimeria tenella cGMP-dependent protein kinase by Ten_K assay
Chain of cGMP-dependent protein kinase (Q8MMZ8 whole entry): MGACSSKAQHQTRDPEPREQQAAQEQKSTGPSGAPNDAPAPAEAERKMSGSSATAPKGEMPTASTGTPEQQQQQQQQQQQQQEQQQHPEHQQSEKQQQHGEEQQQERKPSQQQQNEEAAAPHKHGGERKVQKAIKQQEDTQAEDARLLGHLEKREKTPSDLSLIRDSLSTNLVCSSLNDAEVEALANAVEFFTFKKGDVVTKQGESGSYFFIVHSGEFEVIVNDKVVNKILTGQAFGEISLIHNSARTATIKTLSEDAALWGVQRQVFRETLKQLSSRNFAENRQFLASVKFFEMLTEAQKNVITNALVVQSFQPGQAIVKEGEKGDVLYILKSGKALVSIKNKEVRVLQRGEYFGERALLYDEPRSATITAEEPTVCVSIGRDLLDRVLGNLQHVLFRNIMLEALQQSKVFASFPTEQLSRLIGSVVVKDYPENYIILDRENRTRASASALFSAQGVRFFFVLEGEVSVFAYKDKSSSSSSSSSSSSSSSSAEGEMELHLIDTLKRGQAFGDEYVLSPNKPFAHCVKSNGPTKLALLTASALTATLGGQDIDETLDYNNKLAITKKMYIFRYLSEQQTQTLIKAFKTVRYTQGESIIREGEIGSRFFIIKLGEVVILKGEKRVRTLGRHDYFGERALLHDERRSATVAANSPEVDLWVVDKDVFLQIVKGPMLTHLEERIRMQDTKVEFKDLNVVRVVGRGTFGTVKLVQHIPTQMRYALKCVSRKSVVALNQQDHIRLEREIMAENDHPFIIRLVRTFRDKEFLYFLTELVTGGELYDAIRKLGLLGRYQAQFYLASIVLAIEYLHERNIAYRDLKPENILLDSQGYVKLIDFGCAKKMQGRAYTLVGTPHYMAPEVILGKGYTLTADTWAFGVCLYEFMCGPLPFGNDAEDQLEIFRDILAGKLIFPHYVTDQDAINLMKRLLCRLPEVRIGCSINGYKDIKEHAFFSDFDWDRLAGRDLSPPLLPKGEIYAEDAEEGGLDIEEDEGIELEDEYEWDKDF
Procedure, shortened: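 Ten_K (Tenella Kinase) assay measuring inhibition of E. tenella PKG enzyme activity. Result expressed as the concentration giving 50% inhibition (IC50, nM). Where a compound was tested more than once, all values are reported.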

[10] = test system: Eimeria mitis; assay: Anticococcidal activity against Eimeria mitis in Chick assessed as reduction in oocyte at 25 ppm relative to control; assay type: functional; parameters: scale not given: the % may be the effect or the level left; procedure, shortened: as §1
[11] = test system: Eimeria mitis; assay: Anticococcidal activity against Eimeria mitis in Chick assessed as reduction in oocyte at 12.5 ppm relative to control; assay type: functional; parameters: scale not given: the % may be the effect or the level left; procedure, shortened: as §1
[12] = test system: Eimeria acervulina; assay: Anticococcidal activity against Eimeria acervulina in Chick assessed as reduction in oocyte at 25 ppm relative to control; assay type: functional; parameters: scale not given: the % may be the effect or the level left; procedure, shortened: as §1
[13] = test system: Eimeria acervulina; assay: Anticococcidal activity against Eimeria acervulina in Chick assessed as reduction in oocyte at 6.25 ppm relative to control; assay type: functional; parameters: scale not given: the % may be the effect or the level left; procedure, shortened: as §1

pIC50 [9]: 9.60
Compound: CCCCC(=O)Nc1nccc(-c2c(-c3ccc(F)cc3)nc3cc(CN(C)C)ccn23)n1
Activity [1]: 50%
Activity [2]: <50%
Activity [3]: 80%
Activity [4]: 80%
Activity [5]: < 50%
Activity [6]: 80%
Activity [7]: 80%
Activity [8]: 50%
Activity [10]: 80%
Activity [12]: 80%
Activity [13]: 80%

pIC50 [9]: 10.05
Compound: CN(C)Cc1ccn2c(-c3ccnc(NCc4cccc(F)c4)n3)c(-c3ccc(F)cc3)nc2c1
Activity [1]: 50%
Activity [2]: <50%
Activity [3]: <50%
Activity [4]: 80%
Activity [5]: <50%
Activity [6]: 80%
Activity [7]: 50%
Activity [8]: <50%
Activity [10]: 50%
Activity [11]: <50%
Activity [12]: 80%
Activity [13]: <50%

pIC50 [9]: 10.22
Compound: CN(C)Cc1ccn2c(-c3ccnc(NCc4c(F)cccc4F)n3)c(-c3ccc(F)cc3)nc2c1
Activity [1]: <50%
Activity [2]: <50%
Activity [3]: 50%
Activity [4]: 80%
Activity [5]: <50%
Activity [6]: 80%
Activity [7]: 50%
Activity [8]: <50%
Activity [10]: 80%
Activity [11]: <50%
Activity [12]: <50%
Activity [13]: <50%

pIC50 [9]: 10.10
Compound: CN(C)Cc1ccn2c(-c3ccnc(NC4CC4)n3)c(-c3ccc(F)cc3)nc2c1
Activity [1]: 80%
Activity [2]: <50%
Activity [3]: 80%
Activity [4]: 80%
Activity [5]: <50%
Activity [6]: 80%
Activity [7]: 80%
Activity [8]: 80%
Activity [10]: 80%
Activity [11]: 50%
Activity [12]: 80%
Activity [13]: 80%

pIC50 [9]: 9.35
Compound: CN(C)Cc1ccn2c(-c3ccnc(NC=O)n3)c(-c3ccc(F)cc3)nc2c1
Activity [1]: 80%
Activity [2]: <50%
Activity [3]: 80%
Activity [4]: 80%
Activity [5]: 80%
Activity [8]: 80%
Activity [11]: 50%
Activity [13]: 80%

pIC50 [9]: 9.38
Compound: CN(C)Cc1ccn2c(-c3ccnc(NC(=O)C4CC4)n3)c(-c3ccc(F)cc3)nc2c1
Activity [1]: 80%
Activity [2]: <50%
Activity [3]: <50%
Activity [4]: 80%
Activity [5]: 50%
Activity [6]: 50%
Activity [7]: 80%
Activity [8]: 80%
Activity [10]: 80%
Activity [11]: 80%
Activity [12]: 80%
Activity [13]: 80%

pIC50 [9]: 9.52
Compound: CCC(=O)Nc1nccc(-c2c(-c3ccc(F)cc3)nc3cc(CN(C)C)ccn23)n1
Activity [1]: <50%
Activity [2]: <50%
Activity [4]: 80%
Activity [5]: <50%
Activity [6]: 80%
Activity [7]: 80%
Activity [8]: 80%
Activity [10]: 80%
Activity [11]: <50%
Activity [12]: 80%
Activity [13]: <50%

The remaining lines, values behind:

Compound: CN(C)Cc1ccn2c(-c3ccnc(NC4CCC4)n3)c(-c3ccc(F)cc3)nc2c1
Activity [1]: 80%
Activity [2]: <50%
Activity [3]: 50%
Activity [4]: 80%
Activity [5]: 80%
Activity [6]: 80%
Activity [7]: 80%
Activity [8]: 80%
pIC50 [9]: 9.66
Activity [10]: 80%
Activity [11]: 50%
Activity [12]: 80%
Activity [13]: <50%

Compound: CCNc1nccc(-c2c(-c3ccc(F)cc3)nc3cc(CN(C)C)ccn23)n1
Activity [1]: 80%
Activity [2]: <50%
Activity [3]: 80%
Activity [4]: 80%
Activity [5]: <50%
Activity [6]: 80%
Activity [7]: 80%
Activity [8]: 80%
pIC50 [9]: 9.64
Activity [10]: 80%
Activity [11]: <50%
Activity [12]: 80%

Compound: CN(C)Cc1ccn2c(-c3ccnc(N)n3)c(-c3ccc(F)cc3)nc2c1
Activity [1]: <50%
Activity [2]: <50%
Activity [3]: 80%
Activity [4]: 80%
Activity [5]: <50%
Activity [6]: 80%
Activity [7]: 80%
Activity [8]: 80%
pIC50 [9]: 9.64
Activity [10]: 80%
Activity [11]: 80%
Activity [12]: 80%
Activity [13]: <50%

Compound: CN(C)Cc1ccn2c(-c3ccnc(NCCCO)n3)c(-c3ccc(F)cc3)nc2c1
Activity [1]: 80%
Activity [2]: <50%
Activity [3]: 80%
Activity [4]: 80%
Activity [5]: 80%
Activity [8]: 80%
pIC50 [9]: 9.48
Activity [11]: 80%
Activity [13]: <50%

Compound: CCCC(=O)Nc1nccc(-c2c(-c3ccc(F)cc3)nc3cc(CN(C)C)ccn23)n1
Activity [1]: 80%
Activity [2]: <50%
Activity [3]: 80%
Activity [4]: 80%
Activity [5]: <50%
Activity [8]: 80%
pIC50 [9]: 9.20
Activity [11]: 80%
Activity [13]: <50%

Compound: COCCNc1nccc(-c2c(-c3ccc(F)cc3)nc3cc(CN(C)C)ccn23)n1
Activity [1]: 80%
Activity [2]: <50%
Activity [3]: 50%
Activity [4]: 80%
Activity [5]: <50%
Activity [6]: 80%
Activity [7]: 80%
Activity [8]: 80%
pIC50 [9]: 9.60
Activity [10]: <50%
Activity [11]: <50%
Activity [12]: 80%
Activity [13]: <50%

Compound: CN(C)Cc1ccn2c(-c3ccnc(NC(=O)C4CCC4)n3)c(-c3ccc(F)cc3)nc2c1
Activity [1]: <50%
Activity [2]: <50%
Activity [3]: <50%
Activity [4]: 80%
Activity [5]: 80%
Activity [6]: 80%
Activity [7]: 80%
Activity [8]: 80%
pIC50 [9]: 9.57
Activity [10]: 80%
Activity [11]: 80%
Activity [12]: 80%
Activity [13]: <50%

Compound: CN(C)Cc1ccn2c(-c3ccnc(NC4CCCCC4)n3)c(-c3ccc(F)cc3)nc2c1
Activity [1]: <50%
Activity [2]: <50%
Activity [3]: 80%
Activity [4]: 80%
Activity [5]: 80%
Activity [6]: 80%
Activity [7]: 80%
Activity [8]: 80%
pIC50 [9]: 9.92
Activity [10]: 80%
Activity [11]: 50%
Activity [12]: 50%
Activity [13]: <50%

Compound: CN(C)Cc1ccn2c(-c3ccnc(NCC4CC4)n3)c(-c3ccc(F)cc3)nc2c1
Activity [1]: 80%
Activity [2]: <50%
Activity [3]: 80%
Activity [4]: 80%
Activity [5]: <50%
Activity [6]: 80%
Activity [7]: 80%
Activity [8]: 80%
pIC50 [9]: 10.19
Activity [10]: 80%
Activity [11]: 80%
Activity [12]: 80%
Activity [13]: 80%

Compound: CN(C)Cc1ccn2c(-c3ccnc(NC4CCCC4)n3)c(-c3ccc(F)cc3)nc2c1
Activity [1]: 80%
Activity [2]: 50%
Activity [3]: <50%
Activity [4]: 80%
Activity [5]: 80%
Activity [8]: 80%
pIC50 [9]: 9.99
Activity [11]: 80%
Activity [13]: 80%
